# Only some compounds are listed: those with a hit (about 1.9% of all), similar ones and a draw of the others.
# PLCg1 inh: inhibitors of human phospholipase C gamma1 | 0.84% of 370,000 active | purified PLC-gamma1, fluorogenic substrate, fluorescence | AID 720700 | P19174 | inhibition, % at 12.2 µM; in the data active means inhibition above about 9.5%
# sPLA2-III inh: Blocks human group III sPLA2 activity | Q9NZ20 | QFRET BODIPY PC-A2 liposome hydrolysis, fluorescence | inhibition, % at 12.2 µM | 0.56% of 370,000 active | AID 743126;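 active means inhibition above mean plus 3 SD of compounds lying within the high and low control bounds, cut at about 19% in these data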
# Target sequence (Q9NZ20 whole entry, looked up): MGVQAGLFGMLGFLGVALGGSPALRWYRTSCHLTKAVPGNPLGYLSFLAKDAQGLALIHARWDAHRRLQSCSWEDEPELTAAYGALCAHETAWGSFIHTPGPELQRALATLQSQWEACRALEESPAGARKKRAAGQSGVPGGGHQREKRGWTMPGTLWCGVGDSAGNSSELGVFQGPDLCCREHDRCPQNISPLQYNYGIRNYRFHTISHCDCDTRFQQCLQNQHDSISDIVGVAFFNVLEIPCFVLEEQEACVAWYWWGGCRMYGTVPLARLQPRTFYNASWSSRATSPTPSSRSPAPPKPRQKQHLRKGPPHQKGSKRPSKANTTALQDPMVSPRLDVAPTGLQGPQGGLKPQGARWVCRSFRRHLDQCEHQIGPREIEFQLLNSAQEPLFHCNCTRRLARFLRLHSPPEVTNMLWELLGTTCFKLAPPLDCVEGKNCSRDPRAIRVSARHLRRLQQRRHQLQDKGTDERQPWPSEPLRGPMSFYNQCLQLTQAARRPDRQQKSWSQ
# PLC-beta3 inh: PLC-beta3 (human) inhibition, primary screen | AID 720704 | Purified PLC-beta3, fluorogenic substrate, fluorescence | Q01970 | 0.18% of 370,000 active | inhibition, % at 12.2 µM; in the data active means inhibition above about 11%
# TbMetRS inhib: blocks T. brucei methionyl-tRNA synthetase activity | inhibition, % at 11.9 µM | purified T. brucei MetRS, ATP depletion, Kinase-Glo luminescence | 0.4% of 360,000 active;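 active means inhibition above a per-plate cutoff of the control wells' mean inhibition plus 3 SD, cut at about 5.5% in these data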
#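 Material: parasite MetRS enzyme / Replication: singlicate, one well per compound / Signal: luminescence of leftover ATP / Schedule: 2 h aminoacylation at 25 °C after 15 min preincubation / Medium: HEPES-MgCl2-KCl buffer plus DTT, spermine, BSA, pyrophosphatase / Doses: 11.9 µM single point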
# hGIII sPLA2 conf: human GIII-sPLA2 inhibition, confirmation. shares compounds with sPLA2-III inh. inhibition, % at 12.2 µM. AID 743280. 34% of 2,000 active. recombinant hGIII-sPLA2, BODIPY PC-A2 QFRET fluorescence;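 active means mean inhibition across triplicates above the hit cutoff set in the earlier primary screen, cut at about 19% in these data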
# BODIPY interf: counter-screen for HGIII-sPLA2 inhibitors: 535nm fluorescence interference. BODIPY FL product fluorescence interference, QFRET. 8.5% of 2,000 active. shares compounds with sPLA2-III inh. inhibition, % at 12.2 µM;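 active means average inhibition above the solvent-only control mean plus 3 SD, cut at about 6% in these data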
# 535nm interf DR: 535nm optical interference dose response, HGIII-sPLA2 counter-screen | shares compounds with sPLA2-III inh | IC50, µM | 240 tested, under 10 active | BODIPY FL product fluorescence interference, cell-free;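 active means IC50 at or below 10 µM; inactive means IC50 above 10 µM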
# Hits are given with their value; n = inactive; x = no result shown.
SMILES,PLCg1 inh,sPLA2-III inh,PLC-beta3 inh,TbMetRS inhib,hGIII sPLA2 conf,BODIPY interf,others
COc1ccc(C=NNC(=O)c2cc(-c3ccc(C)c(C)c3)n[nH]2)cc1OCc1ccccc1,n,n,n,x,x,x,
CC1=CC(C)(C)NC(=S)N1c1ccc2ccccc2c1,n,n,n,n,x,x,
Cc1ccccc1NC(=O)CNC(=O)c1ccc(C(F)(F)F)cc1,n,n,n,n,x,x,
CN1CCN(CC(O)COc2ccc(C(=O)O)cc2)CC1 (stereo not given),n,19,n,n,n,n,
CC12C(=O)N(NC(=O)c3ccncc3)C(=O)C1C1C=CC2C1 (stereo not given),n,21,n,n,n,n,
C=CCn1c(-c2c[nH]c3ccccc23)n[nH]c1=S,n,n,n,n,x,x,
C[C@@H]1ON(C)[C@H]2C[C@H]3c4[nH]c5c(-c6ccc7c(c6)OCO7)cccc5c4CCN3C[C@@H]12,n,n,n,x,x,x,
c1ccc2[nH]c(SCc3cn4cccnc4n3)nc2c1,n,23.0,n,n,n,n,
CCCn1c(=S)[nH]c2cc(C(=O)N3CCN(C4CCCCC4)CC3)ccc2c1=O,n,20,n,n,n,n,
CC1=CC(C)(C)NC(=S)N1c1ccc(Cl)cc1,n,20,n,n,21,n,
Cc1ccc(NC(=O)NNC(=O)CCn2nc(C)c([N+](=O)[O-])c2C)cc1C,n,n,n,x,x,x,
CCCn1c(SCc2nc(N)nc(N3CCCCC3)n2)nc2c1c(=O)n(C)c(=O)n2C,n,n,n,n,x,x,
COc1cc(Cl)c(CC(=O)c2c[nH]c3ccccc23)cc1OC,n,n,n,n,x,x,
O=C(Nc1nnc(Cc2ccccc2)s1)c1ccccc1,n,n,n,n,x,x,
Cc1ccc(Cn2cc(CN(C)S(=O)(=O)c3ccccc3Br)nn2)cc1,n,n,n,x,x,x,
COc1cccc(Cn2c(NCc3cccnc3)nc3c2c(=O)n(C)c(=O)n3C)c1,n,n,n,n,x,x,
O=C(NC(=S)NNC(=O)c1ccccc1O)c1ccccc1,n,31,n,n,25,n,
C/C(=N\NC(=S)NCCc1ccccc1)c1ccc(Cl)cc1Cl,n,n,n,n,x,x,
O=C(Cc1ccc(Cl)c(Cl)c1)NNC(=S)NCC1CCCO1 (stereo not given),n,n,n,n,x,x,
O=C(NCc1ccccc1)[C@H]1CCCN1C(=O)[C@H]1CCCN1C(=O)c1ccc(Cl)cc1,n,22.1,n,x,n,n,
Oc1ccccc1C=NNC(=S)Nc1ccc(F)cc1,n,32,n,n,33,13,
Cc1ccc(Nc2n[nH]c(=S)s2)c(C)c1,n,19.8,n,n,29.5,n,535nm interf DR=n
Cc1ccccc1-c1ccc2c(c1)[C@@H]1C[C@H](N(C)C(=O)c3ccco3)[C@H]([C@H](C)O)CN1CC2,n,n,n,x,x,x,
COc1ccc2[nH]cc(C(C)c3ccccc3O)c2c1 (stereo not given),n,n,n,x,x,x,
COc1cccc(CNC(=O)[C@H]2CCCN2C(=O)[C@H]2CCCN2C(=O)c2ccc(C)cc2)c1,n,22.1,n,x,n,n,
SMILES,PLCg1 inh,sPLA2-III inh,PLC-beta3 inh,TbMetRS inhib,hGIII sPLA2 conf,BODIPY interf,others
CCSc1ncc(Cl)c(C(=O)Nc2ccccc2OC)n1,n,21,n,n,n,n,
O=C(CCSCCc1ccccn1)Nc1cc(F)ccc1F,n,19.4,n,n,n,n,
CC(C)C(=O)N1CC[C@H]2[C@H](CCCN2Cc2ccc(F)cc2)C1,n,22,n,x,n,n,
CC(C)c1ccc(CN2CCC2(C)C(=O)Nc2ccc3c(c2)OCO3)cc1 (stereo not given),n,n,n,n,x,x,
O=Nc1c(O)[nH]c2c(F)cccc12,n,n,n,n,x,x,
COc1ccc(C(=O)N2CCC(Oc3cccnc3)CC2)c(OC)c1,n,n,n,x,x,x,
COc1ccc(NC2CS(=O)(=O)CC2NCc2ccccc2)cc1 (stereo not given),n,21.1,n,n,n,n,
CCCN(CC1CC1)C(=O)CSc1nnc(-c2ccncc2)n1-c1ccc(OC)cc1,n,n,n,x,x,x,

# Source: PubChem
